Ec RNAP inh: inhibitors of Escherichia coli RNA polymerase; P0A8V2; E. coli RNA polymerase, fluorescence transcription assay; AID 559; 62,000 compounds, 0.2% hits; inhibition, %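 (tested at 10 µM)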; in the data active = inhibition above about 20%;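 also: 0% = enzyme without compound and 100% = no enzyme blank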
Target sequence (P0A8V2 whole entry, looked up): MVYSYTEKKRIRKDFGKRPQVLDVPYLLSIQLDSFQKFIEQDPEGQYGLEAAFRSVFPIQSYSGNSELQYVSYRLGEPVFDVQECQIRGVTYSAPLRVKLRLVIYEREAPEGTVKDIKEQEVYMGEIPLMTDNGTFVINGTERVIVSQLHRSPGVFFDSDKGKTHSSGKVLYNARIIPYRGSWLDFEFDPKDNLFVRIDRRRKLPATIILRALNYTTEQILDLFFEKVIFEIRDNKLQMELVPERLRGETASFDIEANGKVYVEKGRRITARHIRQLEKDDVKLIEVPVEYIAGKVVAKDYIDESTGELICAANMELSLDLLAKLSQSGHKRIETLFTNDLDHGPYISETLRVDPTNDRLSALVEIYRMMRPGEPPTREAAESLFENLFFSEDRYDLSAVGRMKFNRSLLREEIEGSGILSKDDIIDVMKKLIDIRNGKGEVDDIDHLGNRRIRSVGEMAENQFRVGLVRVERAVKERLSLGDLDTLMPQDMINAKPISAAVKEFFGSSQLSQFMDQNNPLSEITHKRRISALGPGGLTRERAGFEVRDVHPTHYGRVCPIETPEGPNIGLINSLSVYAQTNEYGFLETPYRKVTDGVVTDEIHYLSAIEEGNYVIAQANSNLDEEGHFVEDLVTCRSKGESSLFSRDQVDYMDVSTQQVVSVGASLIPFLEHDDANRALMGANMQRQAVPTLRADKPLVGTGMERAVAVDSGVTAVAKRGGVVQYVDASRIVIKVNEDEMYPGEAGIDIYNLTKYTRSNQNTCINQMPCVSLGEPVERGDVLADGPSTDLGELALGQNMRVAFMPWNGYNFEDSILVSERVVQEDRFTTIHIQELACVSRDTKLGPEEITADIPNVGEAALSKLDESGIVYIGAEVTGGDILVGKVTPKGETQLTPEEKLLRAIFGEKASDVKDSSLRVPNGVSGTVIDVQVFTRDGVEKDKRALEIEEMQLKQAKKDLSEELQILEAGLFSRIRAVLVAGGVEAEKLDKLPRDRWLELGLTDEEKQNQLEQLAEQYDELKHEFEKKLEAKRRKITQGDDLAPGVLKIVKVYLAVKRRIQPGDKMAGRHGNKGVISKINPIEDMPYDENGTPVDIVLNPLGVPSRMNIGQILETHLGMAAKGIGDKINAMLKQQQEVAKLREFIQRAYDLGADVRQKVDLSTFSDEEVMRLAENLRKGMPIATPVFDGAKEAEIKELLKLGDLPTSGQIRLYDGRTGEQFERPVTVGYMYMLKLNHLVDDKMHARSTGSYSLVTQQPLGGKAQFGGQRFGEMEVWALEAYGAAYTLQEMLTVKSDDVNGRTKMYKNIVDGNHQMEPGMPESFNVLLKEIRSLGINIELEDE
DUSP1 inh: blocks human MKP-1 phosphatase activity | P28562 | recombinant MKP-1, OMFP hydrolysis fluorescence | inhibition, %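 (compounds tested at a single concentration somewhere between 10 and 100 µM)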 | 65,000 compounds, 0.15% hits;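 active = inhibition above about 50%, limit read from the data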;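 also: 0% = DMSO max control wells and 100% = wells with enzyme stopped by NaOH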
Cdc25B inh: human M-phase inducer phosphatase 2 inhibition. 65,000 compounds, 0.1% hits. recombinant Cdc25B, OMFP fluorescence Ex485/Em525. inhibition, %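 (compounds tested at 10 µM final in the well)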. AID 368. P30305; in the data active = inhibition above about 50%
Hsp90 block: displaces geldanamycin probe from tumor Hsp90. 64,000 compounds, 0.35% hits. NCI-N417 lysate Hsp90, Cy3B-geldanamycin FP displacement. inhibition, % at 30 µM;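 active = inhibition above 50%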;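 also: 0% = tracer plus lysate wells and 100% = tracer alone without lysate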
BAP1 block: blocks human BAP1 ubiquitin-AMC hydrolysis. recombinant BAP1, Ub-AMC hydrolysis fluorescence kinetic; active compounds read low. calls only at 20 µM. 72,000 compounds, 0.48% hits;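 active = activity remaining at or below 50% of control, provided the compound also passes the data quality filters; inactive = the rest, including low values that fail the filters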;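 also: 100% = DMSO wells rate and 0% = substrate alone blank rate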
Ecoli tolC: E. coli tolC mutant growth inhibition; E. coli BW25113 tolC mutant growth, OD615; growth inhibition, % at 10 µM (by protocol); 65,000 compounds, 2.2% hits;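 active = growth inhibition at or above a cutoff equal to the mean over every tested compound plus 3 SD, cut at about 60% in these data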;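 also: growth measured after 20 h incubation at 37 °C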
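Signal: optical density read at 615 nm; Assay system: E. coli ΔtolC::kan strain BW25113; Times: 20 h incubation with compound, 37 °C; Dosing: 10 µM final, single dose.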
* marks the source's active call; other numbers are inactive results; i = inactive; · = no result given; + = active, no number; ! = not confirmed by another sample. An excerpt weighted towards active compounds, which were near 2.9% of everything screened.

SMILES	Ec RNAP inh	DUSP1 inh	Cdc25B inh	Hsp90 block	BAP1 block	Ecoli tolC
CCCCCCn1c2ccccc2c(=O)c2ccccc21	·	·	·	·	i	·
CCCn1c2ccccc2c2nc3cc(OC)c(OC)cc3nc21	·	·	·	·	i	·
COC(=O)C1=C(C)N=C2SCCC(=O)N2C1c1cccs1 (stereo not drawn)	10	6	54*	-4	i	-8
COC(=O)c1sccc1NC(=O)c1csc(C)c1	11	-8	0	-1	i	98*
Cn1c(CNc2ccc(Cl)cc2)nc2ccccc21	-1	2	-8	-5	i	26
Cc1cc(Nc2ccc(Br)cc2)n2ncnc2n1	·	·	·	·	i	·
C=CCn1c(COc2ccc(F)cc2)nnc1SCC(=O)NC(=O)NCc1ccco1	10	31	-9	-3	i	9
COC(=O)c1sccc1NC(=O)c1ccc(OC)cc1	·	16	-3	-5	i	34
CC1CCN(S(=O)(=O)c2ccc(NC(=O)Cn3nnc(-c4ccccc4)n3)cc2)CC1	4	-16	16	-4	i	17
O=C(O)Cc1n[nH]c(=O)[nH]c1=O	·	·	·	·	i	·
CCN1/C(=C(\O)c2ccccc2)C(=O)c2ccccc2S1(=O)=O	8	-6	1	-3	i	89*
O=S(=O)(Nc1nc2ccccc2s1)c1ccc(Br)s1	4	35	-10	-5	·	76*
O=c1c(-c2ccc(O)cc2)coc2cc(O)ccc12	·	·	·	0	+	·
COc1ccc(OC)c(NC(=O)CN2C(=O)c3ccccc3S2(=O)=O)c1	9	-3	-1	0	i	-6
CCN(CC)c1nc(N)c2c(N)nc3c(c2c1C#N)CC(c1ccccc1)O3 (stereo not drawn)	-1	19	-2	-5	·	76*
Brc1cccc(C2CC(c3ccccc3)n3nnnc3N2)c1 (stereo not drawn)	2	14	-11	1	i	63*
c1ccc(-c2noc(-c3cccc4ccccc34)n2)cc1	5	-18	-17	-4	·	70*
Cc1cccc(NC(=O)C2CC3CCCC(C2)C3=O)c1 (stereo not drawn)	·	·	·	·	i	·
O=c1c(-c2nc3ccccc3o2)c2oc3ccccc3n2c2ccccc12	-7	26	-3	0	·	98*
CCN(CCCNC(=O)CCc1nc(-c2ccc(C)cc2)no1)c1cccc(C)c1	9	26	-37	4	i	91*
CCCCN(CCCC)Cc1nc2c(c(=O)[nH]1)C1(CCCC1)Cc1ccccc1-2	·	·	·	·	i	·
Cc1cccc(N(C)C(=O)c2cc3cc4ccc(C)cc4nc3o2)c1	6	4	9	0	i	96*
COc1ccccc1-c1nnc2sc(COc3ccc(Cl)cc3)nn12	1	7	-5	-2	i	69*
Cc1ccc(-c2nnn(CC(=O)N3CCN(c4nc5ccccc5s4)CC3)n2)cc1	14	-10	7	-4	i	-2
Cc1ccc(-c2nc3ccccc3[nH]2)cc1NC(=O)c1ccco1	3	4	4	-3	i	10
SMILES	Ec RNAP inh	DUSP1 inh	Cdc25B inh	Hsp90 block	BAP1 block	Ecoli tolC
CC(C)c1ccc(-c2nnn(Cc3nc4ccccc4s3)n2)cc1	9	30	-15	3	i	80*
COC(=O)c1ccc(C(=O)Nc2ccc(C(=O)OC)cc2[N+](=O)[O-])cc1	·	·	·	·	i	·
O=S(=O)(N1CCCCC1)n1c(Cc2ccccc2)nc2ccccc21	5	-16	-16	1	i	100*
O=C(O)CCc1ccc(-c2ccccc2)n1CC(=O)O	2	7	-9	-8	i	2
Nc1cc(N)cc(-c2nc3ccccc3o2)c1	8	0	-3	0	i	-9
CC1CCCCC1n1c(=S)[nH]c2ccccc2c1=O (stereo not drawn)	1	10	-19	-2	i	100*
Cc1cccc(Cn2c(=O)c3c(nc4n3CCCN4Cc3ccccc3)n(C)c2=O)c1	2	0	-4	0	i	74*
CCCCC1CCC(C(=O)c2ccccc2)CC1 (stereo not drawn)	·	·	·	·	i	·
Cc1cc(C2(c3ccc(O)c(C)c3)CCC(C)CC2)ccc1O	·	·	·	·	i	·
Cc1cc(N2CCC(C)CC2)nc(-n2nc(C)cc2C)n1	·	3	-13	-2	i	100*
CCOC(=O)c1c(NC(=O)c2cc([N+](=O)[O-])ccc2N2CCCCCC2)sc2c1CCCC2	·	·	·	·	i	·
CCOC(=O)N1CCc2c(sc(NC(=O)c3ccc(Cl)s3)c2C(N)=O)C1	8	37	8	-3	i	73*
O=C(CCCOc1ccc(Cl)cc1Cl)N1CCN(c2ccccn2)CC1	3	6	-15	-3	i	73*
COc1cc(C(=O)NCC(=O)n2nc(C)cc2C)cc(OC)c1OC	2	-17	12	-2	i	10
O=C(CCCOc1ccccc1)N1CCN(c2ccccn2)CC1	4	-11	-9	0	i	-5
COc1cccc(C(=O)NCC(=O)n2nc(C)cc2C)c1	-6	-17	22	121*	i	-2
CC1=CCC(COC(=O)Nc2ccccc2)CC1 (stereo not drawn)	·	21	5	-1	i	98*
COC(=O)c1ccc(CSc2nc3ccccc3o2)cc1	11	19	-7	-1	i	65*
Cc1cc(-n2nc(C)cc2C)nc(N)n1	5	-7	-15	7	i	-4
Cc1ccc2[nH]c(=O)c(CN(CCO)Cc3nnnn3CCc3ccccc3)cc2c1	6	18	17	-4	i	-12
CC1=C(C(=O)Nc2ccccn2)C(c2ccccc2Cl)NC(=O)N1 (stereo not drawn)	·	·	·	·	i	·
O=C(Nc1ccc(Cl)c(Cl)c1)N1CCSC1c1ccco1 (stereo not drawn)	7	5	-8	-3	i	100*
CN(C)CCCN1C(=O)C(=O)/C(=C(/O)c2ccc(OCc3ccccc3)cc2)C1c1cccnc1 (stereo not drawn)	6	-9	2	78*	i	-13
Cn1cccc1Cc1nnc(SCC(=O)Nc2ccc(Cl)cc2)n1-c1ccc(F)cc1	4	21	-8	-3	i	71*
COc1ccc(-c2cc(-c3cc(F)ccc3O)[nH]n2)cc1OC	-3	17	7	4	i	81*
